H9c2 TAG inh: inhibitors of triacylglycerol accumulation, primary screen, cell-based, uHTS, fluorescence, H9c2; H9c2 cells, Nile Red lipid (TAG) fluorescence; cells loaded with 200 µM oleic acid; inhibition, % at 12.5 µM; actives 0.66% (n = 230,000);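 active means pattern-corrected inhibition of lipid staining of at least 50% with the nuclear-stain viability signal not falling by more than 50%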;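 further: 0% = DMSO wells and 100% = triacsin C control wells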
MT1-MMP act inh: blockers of MT1-MMP proenzyme processing, primary screen, HT1080 RFP-PRO-GFP cells, GFP/RFP fluorescence; Matrix metalloproteinase-14 (Homo sapiens), P50281; GFP/RFP ratio fluorescence, overnight; percent of plate control window, DMSO zero; actives 0.061% (n = 360,000); GFP/RFP ratio change, % at 20 µM; AID 651647, 2012;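 active means GFP/RFP ratio change of at least 30% with cell ATP level not reduced by more than half and red fluorescence within 50% of control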
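Assay system: HT1080 RFP-PRO-GFP cells | Dosing: 20 µM single dose, 1% DMSO | Incubation: Cells overnight before dosing, compound overnight, 37 °C, 5% CO2 | Evaluation: GFP/RFP fluorescence ratio | Control set: DMSO-only wells and HT1080 RFP-L50D-GFP cell wells as references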
Efflux pump mplx: inhibitors of Candida efflux pumps in yeast, primary screen, S. cerevisiae, Nile Red, multiplex; S. cerevisiae Candida pump triplex; inhibition, % at 10 µM; actives 0.44% (n = 330,000);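 active means plate passing quality check with inhibition over a set limit, or well fluorescence over plate mean plus 4 SD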;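 further: Nile Red retained in pooled yeast measured as flow cytometry median fluorescence; 0% = buffer negative control and 100% = Enniatin B positive control; higher means more Nile Red kept so more efflux inhibition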
HGIII-sPLA2 inh: human group III sPLA2 inhibitors, primary screen, biochemical, QFRET, BODIPY PC-A2 liposome substrate; Group 3 secretory phospholipase A2 (Homo sapiens), Q9NZ20; QFRET BODIPY PC-A2 liposome hydrolysis, fluorescence; inhibition, % at 12.2 µM; actives 0.56% (n = 370,000); AID 743126, 2013;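 active means inhibition above mean plus 3 SD of compounds lying within the high and low control bounds, cut at about 19% in these data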;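 further: 0% = median of test compound wells and 100% = no enzyme DMSO wells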
Target sequence (Q9NZ20 whole entry, looked up): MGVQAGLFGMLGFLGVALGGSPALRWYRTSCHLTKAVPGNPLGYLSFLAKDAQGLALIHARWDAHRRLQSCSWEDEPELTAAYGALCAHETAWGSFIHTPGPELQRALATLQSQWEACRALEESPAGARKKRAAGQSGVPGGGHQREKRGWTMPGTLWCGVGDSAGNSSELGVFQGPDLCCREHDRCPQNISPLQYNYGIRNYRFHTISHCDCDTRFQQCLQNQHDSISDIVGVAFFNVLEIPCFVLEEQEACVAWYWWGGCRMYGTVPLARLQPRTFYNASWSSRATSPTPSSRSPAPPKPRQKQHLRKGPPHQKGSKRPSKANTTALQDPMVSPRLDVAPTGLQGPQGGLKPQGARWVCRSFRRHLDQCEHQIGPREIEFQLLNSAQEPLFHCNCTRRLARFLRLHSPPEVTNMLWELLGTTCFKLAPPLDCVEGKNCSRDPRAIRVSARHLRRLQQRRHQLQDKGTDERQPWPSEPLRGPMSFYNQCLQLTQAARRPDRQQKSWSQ
Cmpd fluor yeast: compound fluorescence in yeast efflux pump counter-screen | AID 588517 | actives 4% (n = 1,700) | fluorescence ratio to DMSO, % at 10 µM | S. cerevisiae AD/pABC3, flow cytometry | shares compounds with Efflux pump mplx;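 active means fluorescence ratio to DMSO above its plate's cutoff, the plate mean ratio plus 5 SD, cut at about 210% in these data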;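 further: unstained yeast with no Nile Red so the signal is compound autofluorescence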
CaMdr1 efflux inh: inhibitors of Candida albicans Mdr1 efflux, confirmation, flow cytometry, singleplex, Cherry Pick1 set | shares compounds with Efflux pump mplx | S. cerevisiae AD/CaMDR1, Nile Red efflux | inhibition, % at 10 µM | actives 1% (n = 1,700) | AID 588518, 2011; in the data active means inhibition above about 26%;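 further: 0% = DMSO vehicle and 100% = reference inhibitor; higher means more Nile Red retained so more efflux inhibition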
Cdr2 pump inh: inhibitors of Candida albicans Cdr2 efflux pump, confirmation, S. cerevisiae AD/CaCDR2, flow cytometry, cherry pick 1, singleplex. Nile Red retention. shares compounds with Efflux pump mplx. Nile Red retention ratio vs DMSO, % at 10 µM. actives 4% (n = 1,700); in the data active means Nile Red retention ratio vs DMSO above about 190%;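 further: higher ratio means more blocking of Cdr2 efflux of the dye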
CaCdr1 efflux inh: inhibitors of Candida albicans Cdr1 efflux pump, confirmation, S. cerevisiae AD/CaCDR1, flow cytometry, cherry pick 1, singleplex. inhibition, % at 10 µM. shares compounds with Efflux pump mplx. Nile Red efflux. AID 588522, 2011. actives 1% (n = 1,700);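 active means inhibition above the screen-wide mean plus twice its standard deviation, cut at about 32% in these data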
* marks the source's active call; other numbers are inactive results; / = not tested or not shown; ! = a repeat was not active. A selection: hits, their analogues and other compounds. The true share with any hit is near 1.3%.

SMILES	H9c2 TAG inh	MT1-MMP act inh	Efflux pump mplx	HGIII-sPLA2 inh	Cmpd fluor yeast	CaMdr1 efflux inh	Cdr2 pump inh	CaCdr1 efflux inh
OC(COCC1COc2ccccc2O1)CN1CCN(c2ccccc2)CC1 (configuration not stated)	3.2	0.5	1.0*	6.8	101.5	-0.1	97.5	0.0
Cc1cccc(C(C)C)c1NC(=O)Cc1ccc(S(=O)(=O)N2CCOCC2)s1	3.4	0.0	0.5*	-13.8	285.2*	0.9	112.3	0.3
Cc1cc(C)c(N(C(=O)CN2C(=O)c3ccccc3S2(=O)=O)C(C(=O)NCC2CCCO2)c2ccc(F)cc2)c(C)c1 (configuration not stated)	/	-21.7	22.3*	-30.4	112.7	-0.1	112.2	0.0
Cc1cc2oc(=O)c(CC(=O)NCCCO)c(C)c2c2occ(C(C)(C)C)c12	/	2.7	-0.3	-7.7	/	/	/	/
COc1ccc2cc(C#N)c(N3CCN(Cc4nnnn4CCC(C)C)CC3)nc2c1	0.7	0.4	0.7*	-2.2	118.0	0.0	116.2	0.2
N#Cc1cnc2ncnn2c1-c1ccccc1	/	0.2	0.1	2.0	/	/	/	/
CCOc1ccccc1NC(=O)CSc1nnc(CNC(=O)c2cc(OC)c(OC)c(OC)c2)o1	/	0.0	0.0	-2.1	/	/	/	/
COc1cc(/C=C2\SC(=S)N(NS(=O)(=O)c3ccccc3)C2=O)ccc1O	-6.7	-27.2	0.2	-2.9	/	/	/	/
O=C1CN(C(=O)C2CCCCC2)C=CN1CCc1ccccc1Br	/	/	/	-58.3	/	/	/	/
CCOC(=O)C1=C(CS(=O)(=O)c2ccccc2)NC(=O)NC1c1ccccc1 (configuration not stated)	1.6	1.1	0.5*	-2.4	89.9	0.0	96.0	0.0
COc1cc(/C=N/NC(=O)COc2ccc(C)cc2)ccc1OC(=O)c1cccs1	/	7.5	2.1*	-1.8	86.5	-0.4	98.1	-0.1
CCN1CCN(S(=O)(=O)c2ccc(OC)c(NC(=O)c3ccccc3)c2)CC1	-7.1	4.9	0.0	6.0	/	/	/	/
COc1ccc(CCNC(=O)C(=O)NCC2OCCN2S(=O)(=O)c2ccc(OC)cc2)cc1 (configuration not stated)	12.6	-4.9	-0.3	-11.8	/	/	/	/
Cc1cccc(C)c1NC(=O)COC(=O)CCc1ccc(S(=O)(=O)N2CCCCC2)cc1	3.5	0.2	18.9*	-9.2	101.1	-0.3	98.1	0.0
CC(C)C[C@H]1CNC(=S)N1CC1CCCN1C[C@H](CC(C)C)N1C[C@H](Cc2ccccc2)N(CC2CCCCCC2)C1=S (some centres not stated)	-10.7	-5.2	/	-2.2	/	/	/	/
Cc1ccc(CNC(=O)C(=O)NCC(c2ccco2)N2CCOCC2)cc1 (configuration not stated)	/	-0.1	-0.1	-5.8	/	/	/	/
COC(=O)c1ccccc1NC(=S)N(Cc1ccc2c(c1)OCO2)Cc1cc2ccc(OC)cc2[nH]c1=O	/	-1.6	6.4*	-9.1	98.9	-0.1	96.0	0.0
Cc1ccc(-c2c3c([nH]c(=S)c2C#N)CCCC3)o1	/	0.5	0.6*	-2.1	108.3	0.2	137.4	0.1
CC(/C=C1\SC(=S)N(NS(=O)(=O)c2ccc(C)cc2)C1=O)=C\c1ccccc1	-4.2	1.8	0.1	2.5	109.5	-0.1	103.9	-0.1
Cc1cc(C)nc(NC(=S)NC(=O)c2ccccc2F)n1	-3.7	1.9	-0.1	8.5	/	/	/	/
Fc1ccc(Br)cc1C1C=C(c2ccc(Br)cc2)Nc2ncnn21 (configuration not stated)	/	-89.0	0.2	-0.2	/	/	/	/
COc1ccc(CCC(=O)NNC(=O)Cn2nc(C)cc2C)cc1	8.1	1.8	5.5*	10.0	110.0	0.2	98.5	0.0
COCCCn1c(SCC(=O)OC2CCCCC2)nnc1-c1cccs1	/	10.6	1.3*	-1.0	96.2	-0.2	120.4	-0.1
Clc1cc(Cl)cc(CNC2CCC23CCCCC3)c1 (configuration not stated)	/	/	/	2.1	/	/	/	/
CCN1C(=O)[C@H]2[C@@H](c3ccc(-c4cccc(Cl)c4)cc3)N[C@@](CC(C)C)(C(=O)OC)[C@H]2C1=O	28.7	-4.3	0.1	0.9	/	/	/	/
SMILES	H9c2 TAG inh	MT1-MMP act inh	Efflux pump mplx	HGIII-sPLA2 inh	Cmpd fluor yeast	CaMdr1 efflux inh	Cdr2 pump inh	CaCdr1 efflux inh
COc1ccc(C(=O)NNC(=S)NC(=O)/C=C/c2cccs2)cc1	1.4	-9.7	0.0	0.3	/	/	/	/
Cc1ccc(C)c(NC(=S)NCC(c2ccccc2)N(C)C)c1 (configuration not stated)	-9.1	4.0	-0.4	11.3	/	/	/	/
O=[N+]([O-])c1ccc(NCc2ccccc2)nc1	/	-1.2	37.8*	-2.2	83.3	0.2	99.6	-0.4
CCCCCCCCCCCCCCCCn1cc[n+](C)c1	47.3	-33.9	2.7*!	-9.4	100.4	-0.1	110.2	-0.1
COc1ccc(CNC(=O)O[C@H]2CC[C@@]34CCCN3C(=O)CCC[C@H]4[C@H]2C)cc1	/	/	/	1.8	/	/	/	/
COc1cccc(C(C(=O)NC(C)(C)C)N(C(=O)CCC(=O)Nc2cc(C)on2)C2CC2)c1OC (configuration not stated)	-12.4	-0.8	0.0	4.0	96.6	0.0	100.1	-0.1
O=C(NN=C/C=C/c1ccco1)c1cc(-c2ccc(Cl)cc2)n[nH]1	/	/	/	13.7	/	/	/	/
CCN1CCN(CC(O)COCC2COc3ccccc3O2)CC1 (configuration not stated)	12.9	-1.0	0.0	-4.5	/	/	/	/
COc1ccc(C(=O)Cc2nnc(C)s2)c(OC)c1	/	-0.7	8.0*	4.2	99.0	-0.1	102.9	-0.1
Cc1nnc(SCc2cc(=O)[nH]c(Nc3nc(C)c4cc(C)c(C)cc4n3)n2)s1	/	1.7	1.6*	-0.8	106.2	0.1	101.8	-0.1
Cc1ccccc1OCCC(=O)OCC(=O)c1c(N)n(CC(C)C)c(=O)n(C)c1=O	-13.4	3.7	6.2*	-10.9	98.9	0.0	96.0	0.0
COc1ccccc1C(=O)NNC(=S)NC(=O)c1cc(OC)c(OC)c(OC)c1	2.4	9.8	-0.5	7.0	/	/	/	/
Cc1ccc(C(=O)Nc2ncc3c(n2)CC(c2ccco2)CC3=O)cc1 (configuration not stated)	/	-4.4	9.0*	-0.4	104.6	-0.2	89.3	-0.1

High-throughput results: PubChem BioAssay, several laboratories
